Assay outcomes deposited in PubChem BioAssay by Sanford-Burnham Center for Chemical Genomics.
STEP inh = STEP (human) phosphatase inhibition | recombinant STEP, OMFP fluorogenic substrate, fluorescence | inhibition, % at 20 µM | 360,000 tested, 0.25% active | AID 588621;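 active means inhibition at 20 µM, scaled per plate between control wells, above about 37%, limit read from the data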;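 further: 0% = DMSO with enzyme and substrate and 100% = substrate only without enzyme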
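Also added – OMFP at 25 µM · Test system – STEP tyrosine phosphatase · Technique – FITC-channel fluorescence of OMFP product · Schedule – 20 min at room temperature, dark · Evaluation – control-normalized % inhibition with plate pattern correction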
SUMO1-SIM PPI = SUMO1-SIM interaction modulation. P63165. SUMO1 binding to a labelled peptide, TR-FRET, 1 h. inhibition, % at 20 µM. 360,000 tested, 0.33% active; in the data active means inhibition above about 37%
Target sequence (P63165 whole entry, looked up): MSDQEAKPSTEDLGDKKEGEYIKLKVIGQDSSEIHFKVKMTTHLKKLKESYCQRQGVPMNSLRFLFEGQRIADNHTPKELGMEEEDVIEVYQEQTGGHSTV
DNMT1 block = DNMT1 (human) enzyme inhibition | P26358 | DNMT1 molecular beacon, Hinp1I cleavage, fluorescence | inhibition (reported as % activation of signal), % at 10 µM | 360,000 tested, 0.83% active | AID 588458; in the data active means inhibition above about 50%
LMPTP inh = blocks human LMPTP phosphatase; AID 651560; 360,000 tested, 0.22% active; inhibition, % at 20 µM; recombinant LMPTP-A, OMFP fluorogenic substrate, fluorescence intensity;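 active means compounds that cut the enzyme signal by at least half of the control window in the single-dose screen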;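 further: plate controls were DMSO wells with enzyme plus substrate for no effect and substrate without enzyme for full effect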
Target sequence (P24666 whole entry, looked up): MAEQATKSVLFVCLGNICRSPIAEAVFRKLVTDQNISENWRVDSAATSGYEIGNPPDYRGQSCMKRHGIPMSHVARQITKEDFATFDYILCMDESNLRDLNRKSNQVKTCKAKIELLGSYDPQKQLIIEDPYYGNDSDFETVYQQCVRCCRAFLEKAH
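Material: LMPTP-A; amount: 0.625 nM enzyme; doses: single 20 µM dose; times: reaction 50 min, room temperature, dark; technique: fluorescence intensity of OMFP turnover product; benchmarks: no-enzyme and uninhibited controls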
Scp1 inh = inhibitors of human Scp-1 phosphatase | Q9GZU7 | Recombinant Scp1, phosphopeptide, malachite green phosphate absorbance | inhibition, % at 20 µM | 340,000 tested, 0.88% active | AID 493091;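 active means inhibition above about 50% at 20 µM, limit read from the data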;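 further: plate controls were DMSO wells with enzyme for no effect and wells lacking enzyme for full effect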
Target sequence (Q9GZU7 76-261 limits assumed): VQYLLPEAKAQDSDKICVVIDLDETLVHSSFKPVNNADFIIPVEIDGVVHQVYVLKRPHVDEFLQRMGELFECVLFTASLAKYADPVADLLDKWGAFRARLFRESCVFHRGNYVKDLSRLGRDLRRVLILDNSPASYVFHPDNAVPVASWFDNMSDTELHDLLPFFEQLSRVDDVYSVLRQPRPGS
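Material: truncated SCP-1 phosphatase (76-261aa) / Buffer or medium: 50 mM Tris acetate pH 5.5, 0.005% Tween-20, 10 mM MgCl2 / Compound dosing: one concentration, 20 µM, with 1.0% DMSO / Incubation: 45 min room-temperature reaction, 5 min colour, 30 min stabiliser / Detection: colorimetric free-phosphate detection, absorbance 630 nm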
Starred values were filed as active, the others as inactive; x = no result given; ! = a repeat was not active. Sampled rows, rich in hits. Any-hit rate of the full collection: about 1.7%.

SMILES | STEP inh | SUMO1-SIM PPI | DNMT1 block | LMPTP inh | Scp1 inh
COc1ccc(OC)c(N2C(=O)NC(=O)/C(=C\c3ccc([N+](=O)[O-])s3)C2=O)c1 | 4.1 | 48.0* | 16.4 | 4.7 | 3.5
CC1=CP(=O)(Oc2ccc([N+](=O)[O-])cc2)CC1 (centres undefined) | -0.9 | -7.9 | 3.3 | -2.6 | x
Cc1cc2c(C(C)C)c(O)c(O)c(C=O)c2c(O)c1-c1c(C)cc2c(C(C)C)c(O)c(O)c(C=O)c2c1O | -4.4 | 57.9* | 22.1 | 12.2 | x
COc1nc2ccccc2c(=O)n1-c1ccc(Cl)cc1 | -1.1 | -0.3 | 14.9 | -1.3 | -7.1
CCOC(=O)c1ccccc1C(=O)OCC | -3.3 | 3.4 | 6.1 | -1.5 | -11.7
C=CCC1(CC)C(=O)NC(=S)NC1=O | -0.6 | 42.1* | 2.3 | -1.0 | 7.1
C[n+]1c(-c2ccccc2)c2cc(N)ccc2c2ccc(N)cc21 | 5.9 | 45.7* | 61.2* | 81.0* | -3.8
CC1(C)C2([N+](=O)[O-])CN3CN(C2)CC1([N+](=O)[O-])C3 | 1.0 | 38.6* | 5.7 | -1.3 | 7.3
C=C1C(=O)O[C@@H]2C[C@@H](C)[C@H]3C=CC(=O)[C@]3(O)C[C@@H]12 | -1.3 | 52.5* | -31.0 | 0.7 | -8.1
Cn1ncnc2c(=O)n(C)c(=O)nc1-2 | 85.4* | 29.2 | 108.8* | 75.4* | -7.7
COc1cccc(OCc2cc(C(=O)N3C[C@H]4C[C@@H](C3)c3cccc(=O)n3C4)no2)c1 | -2.3 | 1.7 | -6.5 | -1.4 | 2.7
Cc1cccc(-n2c(O)c(/C=C/C=Nc3ccccc3)c(=O)[nH]c2=O)c1 | -15.5 | -28.9 | 54.9* | 0.8 | -3.9
Nc1ccc2ccc3cccc[n+]3c2c1 | -34.9 | -13.8 | 108.5* | 38.9 | 0.5
O=C1NC(=S)NC(=O)C1=Cc1ccc(Br)s1 | 19.6 | 17.0 | 56.9* | 10.1 | 84.3*
Cc1ccccc1C(=O)N1CC1C (centres undefined) | -1.8 | 4.0 | 0.0 | -1.5 | -7.6
CC1=CC2OC3CC4OC(=O)C=CC=CC(C(C)O)OCC(O)C5(C)OC5C(=O)OCC2(CC1O)C4(C)C31CO1 (centres undefined) | -1.0 | -0.5 | 2.2 | 0.9 | -10.4
C1CCC2S[C@H]3CCCCC3NC2C1 (some centres undefined) | -2.6 | 4.4 | 2.5 | -0.9 | 0.1
CCCCn1c(NS(=O)(=O)c2ccccc2)c(C(=O)OCC)c2nc3ccccc3nc21 | 3.0 | 49.4* | 68.5* | 9.3 | -14.0
CCN(CC)C(=O)c1ccc(N(Cc2ccccc2)S(C)(=O)=O)cc1 | 5.5 | -0.2 | -0.8 | 0.1 | -2.2
Cc1ccc(-n2c(C)cc(/C=C3/C(=O)NC(=O)N(Cc4ccco4)C3=O)c2C)cc1 | 1.9 | 0.9 | 41.2 | 2.2 | 8.7
C[N+]1(C)C2CCC1CC(OC(=O)c1ccco1)C2 (centres undefined) | -2.7 | -0.5 | -0.3 | -2.2 | 18.8
Cc1ccc2c(c1)C1CN(C)CCC1N2C(=O)c1cccs1 (centres undefined) | -2.7 | 1.7 | -0.8 | -0.5 | -11.7
O=c1[nH]c2ccccc2n1C1CCN(Cc2ccc(-c3[nH]c4cc5ncnc5cc4nc3-c3ccccc3)cc2)CC1 | x | -4.4 | x | 84.3* | x
O=C(O)c1ccc2c(c1)C1C(Cl)C(Sc3ccccc3[N+](=O)[O-])CC1C(c1cccc([N+](=O)[O-])c1)N2 (centres undefined) | 6.3 | 46.0* | 70.9* | 6.3 | -7.2
COc1cccc2c1O[C@H]1C(=O)CC[C@H]3CN(C)CCC231 (some centres undefined) | 1.9 | 3.3 | 6.9 | 0.1 | -2.3
SMILES | STEP inh | SUMO1-SIM PPI | DNMT1 block | LMPTP inh | Scp1 inh
COCCNCCOc1ccc(C(C)(C)c2ccccc2)cc1 | 1.3 | -2.0 | -2.8 | -0.6 | 0.2
O=C1Nc2ccccc2/C1=C/c1cnc[nH]1 | 2.5 | -10.7 | -0.5 | -1.1 | 81.8*
CCc1ccc(N2C(=O)NC(=O)/C(=C\C=C\c3ccco3)C2=O)cc1 | 0.9 | 11.6 | 137.9* | 4.2 | 11.2
Cc1ccc(N2C(=O)NC(=O)/C(=C\c3cn(CC(=O)O)c4ccccc34)C2=O)cc1 | -1.0 | -2.2 | 6.3 | 2.1 | -8.3
CCOc1ccc(N2C(=O)/C(=C/c3ccco3)C(=O)NC2=S)cc1 | 100.0* | 114.4* | 49.0 | 92.0* | 94.2*
O=[N+]([O-])c1nccn1CC(O)CN1CC1 (centres undefined) | 1.0 | 13.4 | -61.2 | 21.8 | x
CC(CCN1CC1)=NNC(=O)Nc1cccc2ccccc12 | 0.0 | -47.7 | -9.8 | -2.5 | -13.3
CC(C)N=C(NC(C)C)N1CC1 | -0.2 | -32.3 | 0.9 | -3.6 | x
O=C(CCCc1ccccc1)NCCc1cnc[nH]1 | -0.8 | 1.6 | 1.0 | -1.2 | -3.4
CCN(CC)C(=O)c1ccc2c(c1)C1C=CCC1C(C(=O)O)N2 (centres undefined) | 33.3 | 44.9* | 19.2 | 2.2 | 38.6
CCCCn1nnnc1C(c1ccccc1)N1CCC2(CC1)C(=O)NCN2c1ccccc1 (centres undefined) | 2.8 | 3.1 | 1.5 | 2.2 | x
CN(C)[C@@H]1C(=O)C(C(N)=O)=C(O)[C@@]2(O)C(=O)C3=C(O)c4c(O)cccc4[C@@](C)(O)C3[C@H](O)C12 (some centres undefined) | 18.5 | 58.7*! | 89.1*! | 64.0* | 35.1
O=C(O)c1cccc2c1NC(c1cccc([N+](=O)[O-])c1)C1CC(Sc3ccccc3[N+](=O)[O-])C(Cl)C21 (centres undefined) | 7.6 | 40.8* | 85.0* | 35.7 | 1.4
Cc1cc(/C=C2\C(=O)NC(=O)N(c3ccccc3)C2=O)c(C)n1-c1ccc(C(=O)O)c(Cl)c1 | 46.4* | -3.2 | 39.8 | 1.1 | 39.8
CCN(CC)C(=O)c1ccc2c(c1)C1C(Cl)C(Sc3ccccc3[N+](=O)[O-])CC1C(C(=O)O)N2 (centres undefined) | 6.4 | 64.9* | 64.5* | 49.8 | 23.9
CCOc1ccc(N2C(=O)/C(=C\c3cccs3)C(=O)NC2=S)cc1 | x | x | x | x | 11.3
CN1C(=O)NC(=O)/C(=C/c2ccc([N+](=O)[O-])o2)C1=O | x | x | x | x | 61.9*
O=c1[nH]c(=S)n(-c2ccccc2)c(O)c1C=NCCN1CCNCC1 | 3.0 | 0.2 | -0.7 | -4.9 | -12.8
O=C(O)Cn1cc(/C=C2\C(=O)NC(=O)N(Cc3ccco3)C2=O)c2ccccc21 | 7.2 | 27.4 | 89.6* | 4.6 | 53.1*
CN1C(=O)/C(=C\c2ccc(Br)s2)C(=O)NC1=S | 6.5 | 14.3 | -0.4 | 6.2 | 0.5
Cc1ccc2c(c1)C1C[N+](C)(CC(=O)c3ccc(Cl)cc3Cl)CCC1N2C(=O)c1ccc(F)cc1 (centres undefined) | -2.0 | -11.3 | 7.4 | -0.5 | 95.2*
CC[N+]12CCC(CC1)C(C(O)(c1ccccc1)c1ccccc1)C2 (centres undefined) | 2.7 | 3.7 | 2.4 | -1.4 | -0.8
C=CCN1C(=O)NC(=O)/C(=C/c2ccoc2)C1=O | 1.1 | 5.0 | 50.4* | 0.3 | 27.9
O=C1CC(=O)N(c2ccccc2)C(=O)N1c1ccccc1 | 2.1 | 1.2 | 1.5 | -2.5 | -2.4
